# Legend:
# D(2) dopamine receptor = D(2) dopamine receptor (Rattus norvegicus, UniProt P61169); assay: Displacement of [3H] Spiperone from rat striatum dopamine D2 receptor measured after 30 mins by liquid scintillation counter method
# In short: (§1)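 Competition binding in rat brain tissue membranes against D2, 5-HT1A and 5-HT2A sites; Ki reported as mean ± S.E.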
# [1] = target: T1, 5-hydroxytryptamine receptor 1A (Rattus norvegicus, UniProt P19327); assay: Displacement of [3H]-8-OH-DPAT from rat cerebral cortex 5HT1A receptor measured after 15 mins by liquid scintillation counter method
# T1 sequence (P19327 whole entry): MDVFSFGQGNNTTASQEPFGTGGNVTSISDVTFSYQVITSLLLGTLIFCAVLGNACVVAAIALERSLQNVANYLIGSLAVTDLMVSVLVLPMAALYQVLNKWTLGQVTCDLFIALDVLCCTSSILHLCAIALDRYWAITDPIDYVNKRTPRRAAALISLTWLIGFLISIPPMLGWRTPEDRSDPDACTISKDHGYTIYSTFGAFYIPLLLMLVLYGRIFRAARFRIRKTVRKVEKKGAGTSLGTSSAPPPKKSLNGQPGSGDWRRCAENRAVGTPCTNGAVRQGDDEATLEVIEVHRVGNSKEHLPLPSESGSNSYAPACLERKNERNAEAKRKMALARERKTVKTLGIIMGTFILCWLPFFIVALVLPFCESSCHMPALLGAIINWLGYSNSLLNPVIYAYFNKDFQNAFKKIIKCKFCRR
# [2] = target: 5-hydroxytryptamine receptor 2A (Rattus norvegicus, UniProt P14842); assay: Displacement of [3H]-ketanserin from rat cerebral cortex 5HT2A receptor measured after 20 mins by liquid scintillation counter method; in short: as §1
# Mus musculus [3] = assay: Effect on 8-OH-DPAT-induced hypothermia in Swiss albino mouse assessed as change in rectal body temperature at 10 mg/kg, ip pretreated with compound for 45 mins followed by 8-OH-DPAT challenge and measured after 45 min by thermometer (reference value: -1.04 to -0.78 degreeC); format: functional, organism-based; settings: time 90.0 min
# [4] = Effect on body temperature in Swiss Albino mouse assessed as rectal body temperature at 20 mg/kg, ip measured after 120 mins by thermometer (reference value: 0.15 to 1.11 degreeC); format: ADME, organism-based; settings: in vivo, 2 h
# Mus musculus [5] = assay: Effect on 8-OH-DPAT-induced hypothermia in Swiss albino mouse assessed as change in rectal body temperature at 20 mg/kg, ip pretreated with compound for 45 mins followed by 8-OH-DPAT challenge and measured after 45 min by thermometer (reference value: -1.04 to -0.78 degreeC); format: functional, organism-based; settings: time 90.0 min
# [6] = target: Dopamine D2 receptor and Serotonin 2a receptor (D2 and 5HT2a) (Rattus norvegicus) (UniProt P61169+P14842); assay: Ratio of pKi for displacement of [3H]-ketanserin from rat cerebral cortex 5HT2A receptor measured after 20 mins by liquid scintillation counter method to pKi for displacement of [3H] Spiperone from rat striatum dopamine D2 receptor measured after 30 mins by liquid scintillation counter method
# In short: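 Ratio of pKi values, 5-HT2A over D2, computed from competition radioligand binding in rat brain tissue.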
# [7] = Effect on body temperature in Swiss Albino mouse assessed as rectal body temperature at 10 mg/kg, ip measured after 30 mins by thermometer (reference value: 0.16 to 0.33 degreeC); format: organism-based; settings: in vivo, 0.5 h
# Mus musculus [8] = assay: Effect on 8-OH-DPAT-induced hypothermia in Swiss albino mouse assessed as change in rectal body temperature at 20 mg/kg, ip pretreated with compound for 45 mins followed by 8-OH-DPAT challenge and measured after 15 min by thermometer (reference value: -1.82 to -1.66 degreeC); format: functional, organism-based; settings: time 60.0 min
# [9] = Effect on 8-OH-DPAT-induced lower lip retraction in Wistar rat at 10 mg/kg, ip pretreated with compound for 45 mins followed by 8-OH-DPAT challenge and measured after 15 mins (reference value: 2.7 to 2.8); format: functional; settings: time 60 min, 1 h
# Mus musculus [10] = assay: Antipsychotic activity Swiss Albino mouse assessed as inhibition of DOI-induced head twitching by measuring number of episodes at 2.5 mg/kg, ip administered 30 mins prior to DOI stimulation (reference value: 19.63 to 19.88); format: functional; settings: 0.5 h
# In short: (§2)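 Male Albino Swiss mice (24–28 g) were habituated to sawdust-lined cages 20 min before the first treatment. Compounds were suspended in 1% aqueous Tween 80 and given i.p. 30 min before (±)-DOI, 2.5 mg/kg i.p. in aqueous solution. Head twitches were counted blind over 20 min, n=8 per group, mean ± SEM, one-way ANOVA with Dunnett's test.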
# [11] = Effect on body temperature in Swiss Albino mouse assessed as rectal body temperature at 20 mg/kg, ip measured after 60 mins by thermometer (reference value: 0.33 to 0.61 degreeC); format: ADME, organism-based; settings: in vivo, 1 h
# [12] = Effect on body temperature in Swiss Albino mouse assessed as rectal body temperature at 10 mg/kg, ip measured after 120 mins by thermometer (reference value: 0.15 to 1.11 degreeC); format: organism-based; settings: in vivo, 2 h
# [13] = Effect on body temperature in Swiss Albino mouse assessed as rectal body temperature at 20 mg/kg, ip measured after 90 mins by thermometer (reference value: 0.18 to 0.63 degreeC); format: ADME, organism-based; settings: in vivo, 1.5 h
# Mus musculus [14] = assay: Effect on 8-OH-DPAT-induced hypothermia in Swiss albino mouse assessed as change in rectal body temperature at 10 mg/kg, ip pretreated with compound for 45 mins followed by 8-OH-DPAT challenge and measured after 30 min by thermometer (reference value: -1.36 to -1.12 degreeC); format: functional, organism-based; settings: time 75.0 min
# [15] = Effect on body temperature in Swiss Albino mouse assessed as rectal body temperature at 10 mg/kg, ip measured after 90 mins by thermometer (reference value: 0.18 to 0.63 degreeC); format: ADME, organism-based; settings: in vivo, 1.5 h
# Mus musculus [16] = assay: Effect on 8-OH-DPAT-induced hypothermia in Swiss albino mouse assessed as change in rectal body temperature at 10 mg/kg, ip pretreated with compound for 45 mins followed by 8-OH-DPAT challenge and measured after 60 min by thermometer (reference value: -0.66 to -0.5 degreeC); format: functional, organism-based; settings: time 105.0 min
# [17] = Effect on body temperature in Swiss Albino mouse assessed as rectal body temperature at 20 mg/kg, ip measured after 30 mins by thermometer (reference value: 0.16 to 0.33 degreeC); format: ADME, organism-based; settings: in vivo, 0.5 h
# Mus musculus [18] = assay: Antipsychotic activity Swiss Albino mouse assessed as inhibition of DOI-induced head twitching by measuring number of episodes at 5 mg/kg, ip administered 30 mins prior to DOI stimulation (reference value: 19.63 to 19.88); format: functional; settings: 0.5 h; in short: as §2
# [19] = Half life in pooled human liver microsomes assessed as parent compound remaining at 2.5 uM measured up to 45 mins in presence of NADPH by LC-MS analysis; format: ADME, Microsome
# In short: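 Compound at 2.5 μM (added from 100 μM stock in 50/50 acetonitrile/water) with 1 mg/mL pooled human liver microsomes and 250 μM NADPH in 0.1 M potassium phosphate pH 7.4 at 37 °C after 5-min preincubation. Sampled at 5, 10, 15, 30, 45 min into ice-cold acetonitrile with atropine internal standard; parent quantified by LC-MS (ESI+, [M+H]+); no-NADPH controls; half-time derived.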
# Mus musculus [20] = assay: Effect on 8-OH-DPAT-induced hypothermia in Swiss albino mouse assessed as change in rectal body temperature at 20 mg/kg, ip pretreated with compound for 45 mins followed by 8-OH-DPAT challenge and measured after 60 min by thermometer (reference value: -0.66 to -0.5 degreeC); format: functional, organism-based; settings: time 105.0 min
# Mus musculus [21] = assay: Antipsychotic activity Swiss Albino mouse assessed as inhibition of DOI-induced head twitching by measuring number of episodes at 10 mg/kg, ip administered 30 mins prior to DOI stimulation (reference value: 19.63 to 19.88); format: functional; settings: 0.5 h; in short: as §2
# Mus musculus [22] = assay: Effect on 8-OH-DPAT-induced hypothermia in Swiss albino mouse assessed as change in rectal body temperature at 10 mg/kg, ip pretreated with compound for 45 mins followed by 8-OH-DPAT challenge and measured after 15 min by thermometer (reference value: -1.82 to -1.66 degreeC); format: functional, organism-based; settings: time 60.0 min
# Mus musculus [23] = assay: Effect on 8-OH-DPAT-induced hypothermia in Swiss albino mouse assessed as change in rectal body temperature at 20 mg/kg, ip pretreated with compound for 45 mins followed by 8-OH-DPAT challenge and measured after 30 min by thermometer (reference value: -1.36 to -1.12 degreeC); format: functional, organism-based; settings: time 75.0 min
# [24] = Effect on body temperature in Swiss Albino mouse assessed as rectal body temperature at 10 mg/kg, ip measured after 60 mins by thermometer (reference value: 0.33 to 0.61 degreeC); format: ADME, organism-based; settings: in vivo, 1 h
# [25] = Effect on 8-OH-DPAT-induced lower lip retraction in Wistar rat at 20 mg/kg, ip pretreated with compound for 45 mins followed by 8-OH-DPAT challenge and measured after 15 mins (reference value: 2.7 to 2.8); format: functional; settings: time 60 min, 1 h
# Chain of 5-hydroxytryptamine receptor 2A (P14842 whole entry): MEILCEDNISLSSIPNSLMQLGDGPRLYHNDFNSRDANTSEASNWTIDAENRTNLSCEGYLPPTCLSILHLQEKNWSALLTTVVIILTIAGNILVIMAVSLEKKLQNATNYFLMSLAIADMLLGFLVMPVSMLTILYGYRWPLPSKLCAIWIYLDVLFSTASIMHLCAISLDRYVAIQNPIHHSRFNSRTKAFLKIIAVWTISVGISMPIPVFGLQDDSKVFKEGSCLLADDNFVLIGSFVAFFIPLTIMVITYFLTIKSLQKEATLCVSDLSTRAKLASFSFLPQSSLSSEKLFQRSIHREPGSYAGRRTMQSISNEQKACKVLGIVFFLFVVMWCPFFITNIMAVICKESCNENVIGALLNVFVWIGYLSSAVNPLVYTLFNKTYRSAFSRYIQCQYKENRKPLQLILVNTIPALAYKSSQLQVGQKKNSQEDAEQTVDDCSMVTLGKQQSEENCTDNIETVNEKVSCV
# Chain of D(2) dopamine receptor (P61169 whole entry): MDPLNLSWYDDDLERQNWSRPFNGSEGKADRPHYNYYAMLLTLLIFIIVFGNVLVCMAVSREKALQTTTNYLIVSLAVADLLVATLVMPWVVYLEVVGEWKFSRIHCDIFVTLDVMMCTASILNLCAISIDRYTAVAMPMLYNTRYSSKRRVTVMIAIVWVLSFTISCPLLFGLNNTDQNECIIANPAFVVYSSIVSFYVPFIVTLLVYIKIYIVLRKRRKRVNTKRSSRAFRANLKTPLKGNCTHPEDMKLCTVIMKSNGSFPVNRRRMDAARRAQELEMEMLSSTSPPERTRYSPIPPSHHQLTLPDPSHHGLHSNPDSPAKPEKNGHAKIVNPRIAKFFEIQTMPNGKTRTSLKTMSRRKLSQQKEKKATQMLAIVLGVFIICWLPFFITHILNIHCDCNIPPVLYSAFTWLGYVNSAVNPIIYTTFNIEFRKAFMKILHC
# Chain of Dopamine D2 receptor and Serotonin 2a receptor (D2 and 5HT2a) (Rattus norvegicus) (P14842 whole entry, looked up): as the sequence (P14842 whole entry) above
# Chain of Dopamine D2 receptor and Serotonin 2a receptor (D2 and 5HT2a) (Rattus norvegicus) (P61169 whole entry, looked up): as the sequence (P61169 whole entry) above
compound,measurement,setting,value
O=C(NC1CC2CCC(C1)N2Cc1ccccc1C(F)(F)F)c1ccc2ccccc2c1 (stereo not given),Ki,D(2) dopamine receptor,537 nM
same,Ki,[1],476 nM
same,Ki,[2],102 nM
O=C(NC1CC2CCC(C1)N2Cc1ccccn1)c1ccc2ccccc2c1 (stereo not given),Ki,D(2) dopamine receptor,2200 nM
same,Ki,[1],315 nM
same,Ki,[2],589 nM
Cc1ccccc1CN1C2CCC1CC(NC(=O)c1ccc3ccccc3c1)C2 (stereo not given),Ki,D(2) dopamine receptor,118 nM
same,Ki,[1],193 nM
same,Ki,[2],1290 nM
COc1cc(C(=O)NC2CC3CCC(C2)N3Cc2ccccc2)nc2ccccc12 (stereo not given),Ki,D(2) dopamine receptor,> 10000 nM
same,Ki,[1],30.5 nM
same,Ki,[2],495 nM
COc1ccccc1CN1C2CCC1CC(NC(=O)c1ccc3ccccc3c1)C2 (stereo not given),deltaT,Mus musculus [3],-1.45 °C
same,deltaT,[4],-0.26 °C
same,deltaT,Mus musculus [5],-0.92 °C
same,Ki,D(2) dopamine receptor,76.9 nM
same,Ratio pKi,[6],0.85
same,deltaT,[7],0.23 °C
same,deltaT,Mus musculus [8],-1.47 °C
same,Activity,[9],2.5
same,Activity,Mus musculus [10],16.25
same,deltaT,[11],0.01 °C
same,deltaT,[12],0.26 °C
same,deltaT,[13],0.16 °C
same,deltaT,Mus musculus [14],-1.77 °C
same,deltaT,[15],0.63 °C
same,deltaT,Mus musculus [16],-1.08 °C
same,deltaT,[17],-0.34 °C
same,Activity,Mus musculus [18],12.25
same,half-life at 2.5 µM,[19],41.3 min
same,Ki,[1],82.5 nM
same,Ki,[2],920 nM
same,deltaT,Mus musculus [20],-0.65 °C
same,Activity,Mus musculus [21],8.25
same,deltaT,Mus musculus [22],-1.37 °C
same,deltaT,Mus musculus [23],-1.37 °C
same,deltaT,[24],0.44 °C
same,Activity,[25],2
O=C(NC1CC2CCC(C1)N2Cc1ccncc1)c1ccc2ccccc2c1 (stereo not given),Ki,D(2) dopamine receptor,2700 nM
same,Ki,[1],2300 nM
same,Ki,[2],1120 nM
O=C(NC1CC2CCC(C1)N2Cc1ccc(C(F)(F)F)cc1)c1ccc2ccccc2c1 (stereo not given),Ki,D(2) dopamine receptor,629 nM
same,Ki,[1],2000 nM
same,Ki,[2],> 10000 nM
COc1ccc(CN2C3CCC2CC(NC(=O)c2ccc4ccccc4c2)C3)cc1 (stereo not given),Ki,D(2) dopamine receptor,0.6 nM
same,Ki,[1],2600 nM
same,Ki,[2],920 nM
O=C(NC1CC2CCC(C1)N2Cc1cccc(C(F)(F)F)c1)c1ccc2ccccc2c1 (stereo not given),Ki,D(2) dopamine receptor,217 nM
same,Ki,[1],130 nM
same,Ki,[2],209 nM
